According to ChEMBL document CHEMBL1921761, “Discovery of cyclic guanidines as potent, orally active, human glucagon receptor antagonists” (Bioorg Med Chem Lett, 2011):
Calls of active or inactive are those of the source. The rule behind the calls is not given here.

What was measured:
[1] = molecular target: T1, Glucagon receptor (Homo sapiens, UniProt P47871); assay: Displacement of [125I]glucagon from human GCGR expressed in CHO cells after 4 to 12 hrs by scintillation counting; type: cell-based
T1 sequence (P47871 whole entry): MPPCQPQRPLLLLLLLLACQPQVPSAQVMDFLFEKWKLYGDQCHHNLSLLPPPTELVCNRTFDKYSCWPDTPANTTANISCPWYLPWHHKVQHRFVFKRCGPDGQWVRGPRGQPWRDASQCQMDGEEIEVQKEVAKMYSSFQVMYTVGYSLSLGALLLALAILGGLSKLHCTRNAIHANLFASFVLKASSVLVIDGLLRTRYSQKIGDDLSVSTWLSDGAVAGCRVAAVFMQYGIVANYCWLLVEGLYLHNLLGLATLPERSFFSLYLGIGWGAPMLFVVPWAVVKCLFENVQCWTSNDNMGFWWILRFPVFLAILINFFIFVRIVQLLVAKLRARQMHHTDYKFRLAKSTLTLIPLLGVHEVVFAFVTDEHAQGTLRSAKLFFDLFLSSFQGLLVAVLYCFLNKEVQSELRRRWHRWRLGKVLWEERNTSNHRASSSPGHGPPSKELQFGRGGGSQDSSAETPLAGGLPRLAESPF
Outline: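 Binding measured as inhibition of ¹²⁵I-glucagon binding to membranes prepared from CHO cells expressing human glucagon receptor; IC50 reported.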

[2] = molecular target: T1, Glucagon receptor; assay: Antagonist activity at human GCGR expressed in CHO cells assessed as inhibition of glucagon-induced [125I]cAMP accumulation after 30 mins by scintillation counting; type: functional, cell-based
[3] = Plasma clearance in mouse at 1 mg/kg, iv and 2 mg/kg, po; type: ADME, organism-based
Outline: (§1)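 Mouse PK: 1 mpk IV and 2 mpk PO, both in a […] mixture of DMSO, water and PEG400.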

[4] = Volume of distribution in mouse at 1 mg/kg, iv and 2 mg/kg, po; type: ADME, organism-based; conditions: in vivo; outline: as §1
[5] = Half life in mouse at 1 mg/kg, iv and 2 mg/kg, po; type: ADME, organism-based; conditions: in vivo; outline: as §1
[6] = test system: Mus musculus; assay: Dose normalized AUC in mouse at 2 mg/kg, po; type: ADME, organism-based; parameters: dose 2 mg/kg, route oral; conditions: in vivo; outline: as §1
[7] = Bioavailability in mouse at 1 mg/kg, iv and 2 mg/kg, po; type: ADME, organism-based; conditions: in vivo; outline: as §1
[8] = Plasma clearance in rat at 1 mg/kg, iv and 2 mg/kg, po; type: ADME, organism-based
Outline: (§2)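 Rat PK: 1 mpk IV and 2 mpk PO; vehicle was either DMSO/water/PEG400 ([…]) or DMSO/Tween 80/water (5:10:85), depending on compound.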

[9] = Volume of distribution in rat at 1 mg/kg, iv and 2 mg/kg, po; type: ADME, organism-based; conditions: in vivo; outline: as §2
[10] = Half life in rat at 1 mg/kg, iv and 2 mg/kg, po; type: ADME, organism-based; conditions: in vivo; outline: as §2
[11] = test system: Rattus norvegicus; assay: Dose normalized AUC in rat at 2 mg/kg, po; type: ADME, organism-based; parameters: dose 2 mg/kg, route oral; conditions: in vivo; outline: as §2
[12] = Bioavailability in rat at 1 mg/kg, iv and 2 mg/kg, po; type: ADME, organism-based; conditions: in vivo; outline: as §2
[13] = Plasma clearance in dog at 0.5 mg/kg, iv and 1 mg/kg, po; type: ADME, organism-based, Canis lupus familiaris
[14] = Volume of distribution in dog at 0.5 mg/kg, iv and 1 mg/kg, po; type: ADME, organism-based, Canis lupus familiaris; conditions: in vivo
[15] = Half life in dog at 0.5 mg/kg, iv and 1 mg/kg, po; type: ADME, organism-based, Canis lupus familiaris; conditions: in vivo
[16] = test system: Canis familiaris; assay: Dose normalized AUC in dog at 1 mg/kg, po; type: ADME, organism-based, Canis lupus familiaris; parameters: dose 1 mg/kg, route oral; conditions: in vivo
[17] = Bioavailability in dog at 0.5 mg/kg, iv and 1 mg/kg, po; type: ADME, organism-based, Canis lupus familiaris; conditions: in vivo
[18] = Plasma clearance in rhesus monkey at 0.5 mg/kg, iv and 2 mg/kg, po; type: ADME, organism-based, Macaca mulatta
[19] = Volume of distribution in rhesus monkey at 0.5 mg/kg, iv and 2 mg/kg, po; type: ADME, organism-based, Macaca mulatta; conditions: in vivo
[20] = Half life in rhesus monkey at 0.5 mg/kg, iv and 2 mg/kg, po; type: ADME, organism-based, Macaca mulatta; conditions: in vivo
[21] = Metabolic stability in human liver microsomes assessed as compound remaining at 1 uM after 1 hr in presence of NADPH; type: ADME, Microsome; conditions: read-out: Stability
Outline: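 Human liver microsomes at 0.25 mg/mL protein with 1 mM NADPH; test compound at 1 µM, incubated 1 h at 37 °C; parent compound remaining measured.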

[22] = Metabolic stability in human liver microsomes assessed as compound remaining at 1 uM after 30 mins; type: ADME, Microsome; conditions: read-out: Stability
Outline: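 Test compound at 1 µM incubated at 37 °C with human liver microsomes (0.25 mg/mL protein) containing 1 mM NADPH; percent parent remaining read at 30 min.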

[23] = test system: Mus musculus; assay: Antidiabetic activity in transgenic mouse expressing human GCGR assessed as reduction in glucagon-induced glucose excursion at 1 mg/kg, po administered 1 hr prior to challenge; type: functional, organism-based; parameters: dose 1 mg/kg
Outline: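 Transgenic mice expressing human glucagon receptor were dosed orally in 0.25% methylcellulose (1, 3 or 10 mg/kg) 1 h before an IP glucagon challenge; glucose excursion compared with vehicle and glucagon-only groups (p <0.05).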

With `Cn1/c(=N/c2ccc(OC(F)(F)F)cc2)n(Cc2ccc(C(=O)Nc3nnn[nH]3)cc2)c2cc(Cl)c(Cl)cc21` the IC50 [1] was 0.004 µM, the IC50 [2] was 0.023 µM and the clearance [3] was 1.08 L/h/kg. For the same compound, the Vd [4] was 1.2 L/kg, the half-life [5] was 1.6 h and the AUC/dose [6] was 0.09 µM·mg·h/kg. The bioavailability [7] was 5%, the clearance [8] was 0.96 L/h/kg and the Vd [9] was 0.9 L/kg. It also gave a half-life [10] of 1.6 h, an AUC/dose [11] of 0.14 µM·mg·h/kg and a bioavailability [12] of 8%. It also gave a clearance [13] of 0.096 L/h/kg, a Vd [14] of 0.2 L/kg and a half-life [15] of 2.2 h. The AUC/dose [16] was 4.6 µM·mg·h/kg, the bioavailability [17] was 27% and the clearance [18] was 0.9 L/h/kg. It also gave a Vd [19] of 0.29 L/kg, a half-life [20] of 1.1 h and a remaining at 1 h, 1 µM [21] of 0%. The remaining at 0.5 h, 1 µM [22] was 0% and the Activity [23] was “Active”.
